{"source": "ChEMBL document CHEMBL1128448", "about": "“Synthesis and antifungal activity of new azole derivatives containing an N-acylmorpholine ring” (1995)", "type_in_all_cases": "functional", "key": {"[1]": {"tested_on": "Rattus norvegicus", "assay": "In vivo evaluation of antifungal activity against vaginal candidosis in rat at dose 0.25 mg/kg on 10th day", "procedure,_shortened": "(§1)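 Groups of 10 female Wistar rats given estradiol 25 mg/kg sc on day -5, infected intravaginally with C. albicans by sterile swab on day 0; infection confirmed on day 3 by swab culture (TSB, then Sabouraud agar). Oral dosing once daily on days 3, 4, 5; vehicle controls. Vaginal swabs cultured on days 10 and 15; read-out % cured (culture-negative).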"}, "[2]": {"tested_on": "Nakaseomyces glabratus", "assay": "In vivo Evaluation of minimum inhibitory concentration against Torulopsis glabrata 78", "conditions": "in the assay text read “In vitro” for “In vivo”", "procedure,_shortened": "(§2)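 Stocks are 800 μg/mL in 50% ethanol. Each plate gets 10 μL of inoculum at 10^5 cfu/mL. Incubation at 25 °C, 48 h for yeasts and 120 h for dermatophytes and molds. Organisms are ATCC strains or clinical isolates.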"}, "[3]": {"tested_on": "Candida tropicalis", "assay": "In vivo Evaluation of minimum inhibitory concentration against Candida tropicalis 2.11", "procedure,_shortened": "as §2"}, "[4]": {"tested_on": "Kluyveromyces marxianus", "assay": "In vivo Evaluation of minimum inhibitory concentration against Candida pseudotropicalis 13", "conditions": "Kluyveromyces marxianus; read-out: MIC", "procedure,_shortened": "as §2"}, "[5]": {"tested_on": "Rhodotorula mucilaginosa", "assay": "In vivo Evaluation of minimum inhibitory concentration against Rhodotorula rubra 16", "conditions": "in the assay text read “In vitro” for “In vivo”", "procedure,_shortened": "as §2"}, "[6]": {"tested_on": "Kluyveromyces marxianus", "assay": "Evaluation of In vitro antifungal activity against yeasts by broth macro dilution method", "procedure,_shortened": "(§3)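 Yeast MIC and MFC by broth macrodilution per NCCLS M27-P in RPMI-1640 buffered with 0.165 M MOPS. Fluconazole in sterile water, other drugs in DMSO. C. parapsilosis ATCC 22019 is the reference strain in each run. MIC is the lowest concentration with turbidity ≤ the 80% inhibition standard. For MFC, 0.04 mL from clear tubes is plated on Sabouraud agar; MFC is the lowest concentration giving ≤1 colony.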"}, "[7]": {"tested_on": "Candida parapsilosis", "assay": "Evaluation of In vitro antifungal activity against Candida parapsilosis ATCC 22019 by broth macro dilution method", "conditions": "Lodderomyces parapsilosis", "procedure,_shortened": "as §3"}, "[8]": {"tested_on": "Candida albicans", "assay": "In vivo evaluation of minimum inhibitory concentration against Candida albicans 406", "procedure,_shortened": "(§4)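 Broth macrodilution MIC following NCCLS M27-P, in RPMI-1640 buffered with 0.165 M MOPS. Fluconazole was dissolved in water and other drugs in DMSO. C. parapsilosis ATCC 22019 served as the reference strain in every run. MIC was the lowest concentration giving turbidity at or below the 80% inhibition standard.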"}, "[9]": {"tested_on": "Candida albicans", "assay": "In vivo evaluation of minimum inhibitory concentration against Candida albicans 60", "procedure,_shortened": "as §4"}, "[10]": {"tested_on": "Rattus norvegicus", "assay": "In vivo evaluation of antifungal activity against vaginal candidosis in rat at dose 0.1 mg/kg on 10th day", "procedure,_shortened": "(§5)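 Groups of 10 female Wistar rats given estradiol 25 mg/kg sc on day -5, then vaginally inoculated with C. albicans on day 0. Infection is confirmed by culture of day-3 swabs. Compound is dosed orally once daily on days 3–5; controls get vehicle. Cure is scored by culture of vaginal swabs taken on days 10 and 15.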"}, "[11]": {"tested_on": "Rattus norvegicus", "assay": "In vivo evaluation of antifungal activity against vaginal candidosis in rat at dose 0.1 mg/kg on 15th day", "procedure,_shortened": "as §5"}, "[12]": {"tested_on": "Mus musculus", "assay": "In vivo evaluation of % survival rate after peroral administration on 9th day at dose 5 mg/kg", "conditions": "route oral"}, "[13]": {"tested_on": "Kluyveromyces marxianus", "assay": "In vitro evaluation of minimum inhibitory concentration against Candida pseudotropicalis 13", "conditions": "Kluyveromyces marxianus; read-out: MIC", "procedure,_shortened": "as §2"}, "[14]": {"tested_on": "Mus musculus", "assay": "In vivo evaluation of % survival rate after peroral administration on 7th day at dose 20 mg/kg", "conditions": "route oral"}, "[15]": {"tested_on": "Rhodotorula mucilaginosa", "assay": "In vitro evaluation of minimum inhibitory concentration against Rhodotorula rubra 16", "conditions": "Rhodotorula mucilaginosa; read-out: MIC", "procedure,_shortened": "as §2"}, "[16]": {"tested_on": "Rattus norvegicus", "assay": "In vivo evaluation of antifungal activity against vaginal candidosis in rat at dose 0.5 mg/kg on 10th day", "procedure,_shortened": "(§6)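 Female Wistar rats, 10 per group, received estradiol 25 mg/kg sc on day -5. On day 0 they were infected intravaginally with C. albicans by sterile swab. Infection was confirmed on day 3 by culturing the swab in TSB and then on Sabouraud agar. Oral dosing was once daily on days 3, 4 and 5; controls got vehicle only. Vaginal swabs taken on days 10 and 15 were cultured and read the next day.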"}, "[17]": {"tested_on": "Rattus norvegicus", "assay": "In vivo evaluation of antifungal activity in against vaginal candidosis in rat at dose 0.25 mg/kg on 10th day", "procedure,_shortened": "as §1"}, "[18]": {"tested_on": "Mus musculus", "assay": "In vivo evaluation of % survival rate after peroral administration on 5th day at dose 20 mg/kg", "conditions": "route oral"}, "[19]": {"tested_on": "Mus musculus", "assay": "In vivo evaluation of % survival rate after peroral administration on 7th day at dose 5 mg/kg", "conditions": "route oral"}, "[20]": {"tested_on": "Mus musculus", "assay": "In vivo evaluation of % survival rate after peroral administration on 9th day at dose 20 mg/kg", "conditions": "route oral"}, "[21]": {"tested_on": "Mus sp.", "assay": "In vivo evaluation of % survival rate after peroral administration on 9th day at dose 2.5 mg/kg", "conditions": "Mus sp., po"}, "[22]": {"tested_on": "Rattus norvegicus", "assay": "In vivo evaluation of antifungal activity against vaginal candidosis in rat at dose 0.5 mg/kg on 15th day", "procedure,_shortened": "as §6"}, "[23]": {"tested_on": "Mus sp.", "assay": "In vivo evaluation of % survival rate after peroral administration on 7th day at dose 2.5 mg/kg", "conditions": "Mus sp., po"}, "[24]": {"tested_on": "Mus musculus", "assay": "In vivo evaluation of % survival rate after peroral administration on 7th day at dose 10 mg/kg", "conditions": "route oral"}, "[25]": {"tested_on": "Mus musculus", "assay": "In vivo evaluation of % survival rate after peroral administration on 3rd day at dose 10 mg/kg", "conditions": "route oral"}, "[26]": {"tested_on": "Mus sp.", "assay": "In vivo evaluation of % survival rate after peroral administration on 3rd day at dose 2.5 mg/kg", "conditions": "Mus sp., po"}, "[27]": {"tested_on": "Mus musculus", "assay": "In vivo evaluation of % survival rate after peroral administration on 3rd day at dose 20 mg/kg", "conditions": "route oral"}, "[28]": {"tested_on": "Candida albicans", "assay": "[…] Evaluation of minimum inhibitory concentration against Candida albicans 406", "procedure,_shortened": "as §2"}, "[29]": {"tested_on": "Candida albicans", "assay": "[…] Evaluation of minimum inhibitory concentration against Candida albicans 60", "procedure,_shortened": "as §2"}, "[30]": {"tested_on": "Nakaseomyces glabratus", "assay": "In vitro evaluation of minimum inhibitory concentration against Torulopsis glabrata 78", "conditions": "Nakaseomyces glabratus; read-out: MIC", "procedure,_shortened": "as §2"}, "[31]": {"tested_on": "Mus sp.", "assay": "In vivo evaluation of % survival rate after peroral administration on 5th day at dose 2.5 mg/kg", "conditions": "Mus sp., po"}, "[32]": {"tested_on": "Mus musculus", "assay": "In vivo evaluation of % survival rate after peroral administration on 5th day at dose 5 mg/kg", "conditions": "route oral"}, "[33]": {"tested_on": "Mus musculus", "assay": "In vivo evaluation of % survival rate after peroral administration on 5th day at dose 10 mg/kg", "conditions": "route oral"}, "[34]": {"tested_on": "Mus musculus", "assay": "In vivo evaluation of % survival rate after peroral administration on 9th day at dose 10 mg/kg", "conditions": "route oral"}, "[35]": {"tested_on": "Mus musculus", "assay": "In vivo evaluation of % survival rate after peroral administration on 3rd day at dose 5 mg/kg", "conditions": "route oral"}, "[36]": {"tested_on": "Candida tropicalis", "assay": "In vitro evaluation of minimum inhibitory concentration against Candida tropicalis 2.11", "conditions": "Candida tropicalis; read-out: MIC", "procedure,_shortened": "as §2"}}, "data": [{"smiles": "C[C@H]1N(C(=O)c2ccc(C(F)(F)F)cc2)C[C@H](O)O[C@@]1(Cn1cncn1)c1ccc(F)cc1F", "note": "(stereo in doubt; (-)-39a)", "values": [{"measurement": "Cure rate", "setting": "[1]", "result": 95, "unit": "%"}, {"measurement": "MIC", "setting": "[2]", "result": "> 80", "unit": "µg/mL"}, {"measurement": "MIC", "setting": "[3]", "result": 40, "unit": "µg/mL"}, {"measurement": "MIC", "setting": "[4]", "result": 20, "unit": "µg/mL"}, {"measurement": "MIC", "setting": "[5]", "result": "> 80", "unit": "µg/mL"}, {"measurement": "MIC", "setting": "[6]", "result": 0.5, "unit": "µg/mL"}, {"measurement": "MFC", "setting": "[7]", "result": 32, "unit": "µg/mL"}, {"measurement": "MIC", "setting": "[7]", "result": 16, "unit": "µg/mL"}, {"measurement": "MIC", "setting": "[8]", "result": 1.25, "unit": "µg/mL"}, {"measurement": "MIC", "setting": "[9]", "result": 2.5, "unit": "µg/mL"}, {"measurement": "Cure rate", "setting": "[10]", "result": 30, "unit": "%"}, {"measurement": "Cure rate", "setting": "[11]", "result": 50, "unit": "%"}]}, {"smiles": "OC(Cn1cncn1)(Cn1cncn1)c1ccc(F)cc1F", "note": "[FLUCONAZOLE]", "values": [{"measurement": "survival at 5 mg/kg", "setting": "[12]", "result": 40, "unit": "%"}, {"measurement": "MIC", "setting": "[13]", "result": 80, "unit": "µg/mL"}, {"measurement": "survival at 20 mg/kg", "setting": "[14]", "result": 98, "unit": "%"}, {"measurement": "MIC", "setting": "[15]", "result": "> 80", "unit": "µg/mL"}, {"measurement": "Cure rate", "setting": "[16]", "result": 20, "unit": "%"}, {"measurement": "Cure rate", "setting": "[17]", "result": 10, "unit": "%"}, {"measurement": "survival at 20 mg/kg", "setting": "[18]", "result": 100, "unit": "%"}, {"measurement": "MIC", "setting": "[6]", "result": 0.5, "unit": "µg/mL"}, {"measurement": "survival at 5 mg/kg", "setting": "[19]", "result": 90, "unit": "%"}, {"measurement": "survival at 20 mg/kg", "setting": "[20]", "result": 75, "unit": "%"}, {"measurement": "survival at 2.5 mg/kg", "setting": "[21]", "result": 70, "unit": "%"}, {"measurement": "Cure rate", "setting": "[22]", "result": 20, "unit": "%"}, {"measurement": "survival at 2.5 mg/kg", "setting": "[23]", "result": 95, "unit": "%"}, {"measurement": "survival at 10 mg/kg", "setting": "[24]", "result": 80, "unit": "%"}, {"measurement": "survival at 10 mg/kg", "setting": "[25]", "result": 100, "unit": "%"}, {"measurement": "survival at 2.5 mg/kg", "setting": "[26]", "result": 100, "unit": "%"}, {"measurement": "survival at 20 mg/kg", "setting": "[27]", "result": 100, "unit": "%"}, {"measurement": "MIC", "setting": "[28]", "result": 2.5, "unit": "µg/mL"}, {"measurement": "MIC", "setting": "[29]", "result": 2.5, "unit": "µg/mL"}, {"measurement": "MFC", "setting": "[7]", "result": "> 64", "unit": "µg/mL"}, {"measurement": "MIC", "setting": "[7]", "result": 4, "unit": "µg/mL"}, {"measurement": "MIC", "setting": "[30]", "result": "> 80", "unit": "µg/mL"}, {"measurement": "survival at 2.5 mg/kg", "setting": "[31]", "result": 100, "unit": "%"}, {"measurement": "survival at 5 mg/kg", "setting": "[32]", "result": 100, "unit": "%"}, {"measurement": "survival at 10 mg/kg", "setting": "[33]", "result": 100, "unit": "%"}, {"measurement": "survival at 10 mg/kg", "setting": "[34]", "result": 60, "unit": "%"}, {"measurement": "survival at 5 mg/kg", "setting": "[35]", "result": 100, "unit": "%"}, {"measurement": "MIC", "setting": "[36]", "result": 80, "unit": "µg/mL"}]}]}
